Test results: ChEMBL document CHEMBL1134554, “Design, synthesis, and structure-activity relationships of macrocyclic hydroxamic acids that inhibit tumor necrosis factor alpha release in vitro and in vivo” (J Med Chem, 2001)

Key:
Stromelysin-1 = Stromelysin-1 (Homo sapiens, UniProt P08254); test: Inhibition of human MMP-3.
[1] = molecular target: Matrix metalloproteinase-9 (Homo sapiens, UniProt P14780); test: In vitro inhibition of human MMP-9.
Interstitial collagenase = molecular target: T1, Interstitial collagenase (Homo sapiens, UniProt P03956); test: In vitro inhibition of human MMP-1.
T1 sequence (P03956 whole entry): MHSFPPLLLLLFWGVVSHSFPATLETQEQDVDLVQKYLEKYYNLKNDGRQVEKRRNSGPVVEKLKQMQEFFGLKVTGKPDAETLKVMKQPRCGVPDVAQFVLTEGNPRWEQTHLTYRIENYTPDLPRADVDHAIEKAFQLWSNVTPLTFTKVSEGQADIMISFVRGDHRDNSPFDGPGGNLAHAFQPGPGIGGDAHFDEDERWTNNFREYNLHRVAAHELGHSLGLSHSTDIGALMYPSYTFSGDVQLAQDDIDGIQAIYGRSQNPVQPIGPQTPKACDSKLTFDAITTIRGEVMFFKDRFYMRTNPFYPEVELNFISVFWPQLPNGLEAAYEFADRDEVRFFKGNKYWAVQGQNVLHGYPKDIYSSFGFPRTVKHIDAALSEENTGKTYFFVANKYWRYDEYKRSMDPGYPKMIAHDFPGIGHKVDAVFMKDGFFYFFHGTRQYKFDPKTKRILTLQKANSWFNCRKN

[2] = molecular target: Disintegrin and metalloproteinase domain-containing protein 17 (Homo sapiens, UniProt P78536)
Mus musculus [3] = test: Compound at an oral dose of 30 mg/Kg was tested for the inhibition of LPS-stimulated TNF-alpha release in mouse; assay type: functional
How it was run: (§1)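 Mice dosed orally at time zero, then immediately given ip D-galactosamine 20 mg plus LPS 10 μg. One hour later, animals anesthetized and bled by cardiac puncture. Plasma TNF-α quantified by mouse-specific ELISA.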

Mus musculus [4] = test: Compound at an oral dose of 100 mg/Kg was tested for the inhibition of LPS-stimulated TNF-alpha release in mouse; assay type: functional; how it was run: as §1

Sequence of Stromelysin-1 (P08254 whole entry): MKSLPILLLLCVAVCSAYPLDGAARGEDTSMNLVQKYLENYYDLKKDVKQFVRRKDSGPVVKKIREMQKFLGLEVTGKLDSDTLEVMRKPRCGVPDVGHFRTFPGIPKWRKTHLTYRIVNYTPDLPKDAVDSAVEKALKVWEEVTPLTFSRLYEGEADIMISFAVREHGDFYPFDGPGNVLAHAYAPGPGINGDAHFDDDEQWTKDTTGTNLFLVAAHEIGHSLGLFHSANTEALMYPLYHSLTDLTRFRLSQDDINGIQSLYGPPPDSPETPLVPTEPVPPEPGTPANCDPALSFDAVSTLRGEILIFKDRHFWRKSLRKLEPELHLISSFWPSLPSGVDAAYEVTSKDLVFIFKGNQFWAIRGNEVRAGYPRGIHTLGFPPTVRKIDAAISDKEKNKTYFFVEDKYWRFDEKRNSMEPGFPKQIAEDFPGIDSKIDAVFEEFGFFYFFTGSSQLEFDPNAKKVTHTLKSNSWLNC
Sequence of Disintegrin and metalloproteinase domain-containing protein 17 (P78536 whole entry, the tested form may be a part): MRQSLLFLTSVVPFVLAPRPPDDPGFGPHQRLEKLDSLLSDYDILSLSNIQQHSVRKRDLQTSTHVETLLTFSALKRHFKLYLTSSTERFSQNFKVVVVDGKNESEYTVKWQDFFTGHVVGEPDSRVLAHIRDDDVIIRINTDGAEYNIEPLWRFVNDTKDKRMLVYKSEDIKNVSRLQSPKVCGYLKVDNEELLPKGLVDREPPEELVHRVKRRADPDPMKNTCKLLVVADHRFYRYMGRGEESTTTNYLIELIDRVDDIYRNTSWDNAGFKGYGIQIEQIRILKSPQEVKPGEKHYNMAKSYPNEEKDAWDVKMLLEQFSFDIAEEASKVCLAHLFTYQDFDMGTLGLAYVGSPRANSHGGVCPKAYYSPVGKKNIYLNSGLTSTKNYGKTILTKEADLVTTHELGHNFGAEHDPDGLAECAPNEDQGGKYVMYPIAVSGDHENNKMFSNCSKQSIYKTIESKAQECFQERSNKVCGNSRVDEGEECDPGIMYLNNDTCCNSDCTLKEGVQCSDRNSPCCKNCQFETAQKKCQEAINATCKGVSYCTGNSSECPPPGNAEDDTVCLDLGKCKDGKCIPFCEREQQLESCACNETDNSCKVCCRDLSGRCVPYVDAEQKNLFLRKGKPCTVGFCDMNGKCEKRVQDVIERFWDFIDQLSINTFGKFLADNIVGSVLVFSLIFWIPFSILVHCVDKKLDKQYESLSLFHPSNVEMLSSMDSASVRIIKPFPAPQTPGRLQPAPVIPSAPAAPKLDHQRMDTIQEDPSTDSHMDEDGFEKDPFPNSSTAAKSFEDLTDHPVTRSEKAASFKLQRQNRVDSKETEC
Sequence of Matrix metalloproteinase-9 (P14780 whole entry): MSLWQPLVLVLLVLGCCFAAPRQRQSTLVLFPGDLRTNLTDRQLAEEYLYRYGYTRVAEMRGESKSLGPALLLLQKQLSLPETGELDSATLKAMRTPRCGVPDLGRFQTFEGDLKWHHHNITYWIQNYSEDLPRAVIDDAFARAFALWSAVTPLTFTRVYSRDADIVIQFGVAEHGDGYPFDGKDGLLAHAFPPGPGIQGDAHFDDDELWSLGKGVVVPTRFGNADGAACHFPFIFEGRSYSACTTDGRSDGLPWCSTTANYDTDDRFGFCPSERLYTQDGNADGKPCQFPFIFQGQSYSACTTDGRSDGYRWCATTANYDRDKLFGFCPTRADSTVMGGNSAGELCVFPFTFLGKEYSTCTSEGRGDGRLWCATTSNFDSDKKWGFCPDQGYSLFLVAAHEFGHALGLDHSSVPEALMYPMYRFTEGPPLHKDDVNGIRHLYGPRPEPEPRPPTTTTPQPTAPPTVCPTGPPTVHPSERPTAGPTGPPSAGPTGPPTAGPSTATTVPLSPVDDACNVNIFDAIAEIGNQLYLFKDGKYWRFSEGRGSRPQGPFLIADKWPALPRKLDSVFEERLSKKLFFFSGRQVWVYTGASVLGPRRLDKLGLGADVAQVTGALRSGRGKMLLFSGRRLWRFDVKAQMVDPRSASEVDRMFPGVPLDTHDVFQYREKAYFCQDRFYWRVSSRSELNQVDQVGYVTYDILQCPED

| Ki (Stromelysin-1) | Ki [1] | Ki (Interstitial collagenase) | IC50 [2] | SMILES | inhibition in vivo at 30 mg/kg (Mus musculus [3]) | inhibition in vivo at 100 mg/kg (Mus musculus [4]) |
| --- | --- | --- | --- | --- | --- | --- |
| 48 nM | 2.1 nM | 5.3 nM | 1000 nM | CNC(=O)[C@@H]1CCc2ccc(cc2)OCCC[C@H](C(=O)NO)[C@@H](CC(C)C)C(=O)N1 | – | – |
| 16.2 nM | 3.3 nM | 1.8 nM | 2400 nM | CNC(=O)[C@@H]1CCCc2ccc(cc2)OCCC[C@H](C(=O)NO)[C@@H](CC(C)C)C(=O)N1 | – | – |
| 3 nM | 3.9 nM | < 1 nM | 3800 nM | CNC(=O)[C@@H]1CCCCN(C)C(=O)CO[C@H](C(=O)NO)[C@@H](CC(C)C)C(=O)N1 | – | – |
| – | 3.6 nM | 1.4 nM | 1600 nM | CNC(=O)[C@@H]1CCCCNC(=O)CC[C@H](C(=O)NO)[C@@H](CC(C)C)C(=O)N1 | – | – |
| – | – | – | 210 nM | CNC(=O)[C@@H](CCCCNC(=O)OC(C)(C)C)NC(=O)[C@@H]1CCCCNC(=O)OCCC[C@H](C(=O)NO)[C@@H](CC(C)C)C(=O)N1 | – | – |
| – | 1.1 nM | < 1 nM | 1000 nM | CNC(=O)[C@@H]1CCCCNC(=O)OCCC[C@H](C(=O)NO)[C@@H](CC(C)C)C(=O)N1 | – | – |
| – | < 1 nM | < 1 nM | 2300 nM | CNC(=O)[C@@H]1CCCCN(C)C(=O)OCCC[C@H](C(=O)NO)[C@@H](CC(C)C)C(=O)N1 | – | – |

Further lines, the molecule ahead of its results:

| SMILES | Ki (Stromelysin-1) | Ki [1] | Ki (Interstitial collagenase) | IC50 [2] | inhibition in vivo at 30 mg/kg (Mus musculus [3]) | inhibition in vivo at 100 mg/kg (Mus musculus [4]) |
| --- | --- | --- | --- | --- | --- | --- |
| CNC(=O)[C@@H](Cc1ccc(OC)cc1)NC(=O)[C@H](CC(C)C)[C@H](C)C(=O)NO | – | < 1 nM | < 1 nM | 1800 nM | – | – |
| CCCCCC[C@H]1C(=O)N[C@H](C(=O)NCCc2ccc(S(N)(=O)=O)cc2)Cc2ccc(cc2)OCCC[C@@H]1C(=O)NO | – | – | – | 480 nM | 26% | – |
| CNC(=O)[C@@H]1CSc2ccccc2NC(=O)CO[C@H](C(=O)NO)[C@@H](CC(C)C)C(=O)N1 | 22.3 nM | – | < 1 nM | 8000 nM | – | – |
| CNC(=O)[C@@H]1Cc2cn(c3ccccc23)CCCCO[C@H](C(=O)NO)[C@@H](CC(C)C)C(=O)N1 | 2.88 nM | – | < 1 nM | 3700 nM | – | – |
| CC(C)C[C@H]1C(=O)N[C@H](C(=O)NCC(=O)NC2CCC2)Cc2ccc(cc2)OCCC[C@@H]1C(=O)NO | – | – | – | 200 nM | 31% | – |
| CCCCCC[C@H]1C(=O)N[C@H](C(=O)N[C@H](CCCCN)C(N)=O)Cc2ccc(cc2)OCCC[C@@H]1C(=O)NO | – | – | – | 760 nM | 36% | – |
| CCCCCC[C@H]1C(=O)N[C@H](C(=O)NC)Cc2ccc(cc2)OCCC[C@@H]1C(=O)NO | – | – | – | 2500 nM | – | 26% |
| CC(C)C[C@H]1C(=O)N[C@H](C(=O)Nc2ccccc2)CCCCNC(=O)OCCC[C@@H]1C(=O)NO | – | – | – | 280 nM | – | – |
| CC(C)C[C@H]1C(=O)N[C@H](C(=O)Nc2ccncc2)CCCCN(C)C(=O)OCCC[C@@H]1C(=O)NO | – | – | – | 500 nM | – | – |
| CC(C)C[C@H]1C(=O)N[C@H](C(=O)NCC(=O)N2CCN(C)CC2)CCCCN(C)C(=O)OCCC[C@@H]1C(=O)NO | – | – | – | 120 nM | – | – |
| CC(C)C[C@H]1C(=O)N[C@H](C(=O)NCC(=O)NC(C)(C)C)Cc2ccc(cc2)OCCC[C@@H]1C(=O)NO | – | – | – | 200 nM | 21% | – |
| CC(C)C[C@H]1C(=O)N[C@H](C(=O)NCC(=O)Nc2ccccc2)Cc2ccc(cc2)OCCC[C@@H]1C(=O)NO | – | – | – | 200 nM | – | – |
| CC(C)C[C@H]1C(=O)N[C@H](C(=O)NCCc2ccccn2)CCCCNC(=O)OCCC[C@@H]1C(=O)NO | – | – | – | 390 nM | – | – |
